Source: ChEMBL document CHEMBL2150999, “Design, synthesis and biological evaluation of benzo[e][1,2,4]triazin-7(1H)-one and [1,2,4]-triazino[5,6,1-jk]carbazol-6-one derivatives as dual inhibitors of beta-amyloid aggregation and acetyl/butyryl cholinesterase” (Eur J Med Chem, 2012)
Converted amounts (≈) assume the structure as drawn. The source made the active and inactive calls. The calls are words filed in the database; no cut-off is given here.

Legend:
[1] = molecular target: Acetylcholinesterase (Electrophorus electricus) (UniProt O42275); assay: Inhibition of electric eel AChE using acetylthiocholine iodide as substrate at 10 uM after 20 mins by Ellman's method
Cholinesterase = Cholinesterase (Equus caballus, UniProt P81908); assay: Inhibition of equine serum BChE using butyrylthiocholine iodide as substrate after 20 mins by Ellman's method
Method in brief: (§1)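 Enzyme (eel AChE 463 U/mg or equine serum BChE 13 U/mg) in 0.1 M phosphate buffer pH 8.0 with DTNB, preincubated with inhibitor 20 min at 25 °C. Then acetylthiocholine or butyrylthiocholine iodide added; absorbance rise at 412 nm read 5.0 min at 25 °C. DMSO below 1%. IC50 from nonlinear regression of response/log(concentration), six to seven concentrations, 1×10^-8 to 1×10^-4 M. Means of three independent experiments.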

[2] = Inhibition of HFIP-induced amyloid beta (1-40) aggregation after 2 hrs by thioflavin T fluorescence method
Method in brief: (§2)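 Pre-monomerized Aβ1-40 (HFIP-dissolved, lyophilized) at 30 µM in PBS (0.01 M, NaCl 0.1 M, pH 7.4) with 2% HFIP and 10% DMSO, coincubated with compound in triplicate at 25 °C for 2 h. Sample mixed with 25 µM ThT in 0.025 M phosphate pH 6.0; excitation 440 nm, emission 485 nm. Peptide-free blanks subtracted; % inhibition versus control. Primary screen at 100 µM. IC50 from 5–7 concentrations (200–0.01 µM) tested in duplicate, three independent experiments.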

[3] = Inhibition of HFIP-induced amyloid beta (1-40) aggregation at 100 uM after 2 hrs by thioflavin T fluorescence method; method in brief: as §2
[4] = molecular target: Cholinesterase (Equus caballus) (UniProt P81908); assay: Inhibition of equine serum BChE using butyrylthiocholine iodide as substrate at 10 uM after 20 mins by Ellman's method
[5] = Aqueous solubility of the compound in PBS buffer; format: physicochemical
Method in brief: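 Preliminary solubility in the incubation medium (PBS with up to 10% ethanol cosolvent) measured by UV spectroscopy; used to set the maximum soluble test concentration.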

[6] = Inhibition of amyloid beta (1-40) fibrillation assessed as extended fibrillar weft formation at 50 uM after 7 days by TEM analysis
Method in brief: (§3)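 Aβ1-40 (50 µM) in PBS/10% ethanol, with compound at 10 or 50 µM, incubated at 37 °C for up to 10 days. Aliquots taken at 7 days were applied to carbon-coated grids and negatively stained with 2% w/v uranyl acetate. Imaged by TEM at 60 kV and 39 000-fold magnification, compared with self-aggregating control.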

[7] = Inhibition of amyloid beta (1-40) beta-sheet transition assessed as decrease in beta-sheet level after 7 days by CD spectroscopic analysis relative to control
Method in brief: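 Aβ1-40 (50 µM) in PBS with 10% ethanol, alone or with compound (10 or 50 µM), incubated at 37 °C without agitation. CD spectra 195–250 nm were recorded at room temperature in a 0.1 cm cell, with buffer/ethanol or inhibitor blank baseline subtracted. Absolute ellipticity at 215 nm was followed over time and expressed relative to the control plateau.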

[8] = Inhibition of amyloid beta (1-42) aggregation at 100 uM measured at 8 hrs and 24 hrs by thioflavin T fluorescence method
Method in brief: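 Aβ1-42 (30 µM) in PBS/10% DMSO at 37 °C, alone or with compound at 100 µM. ThT fluorescence (ex 440, em 485 nm) read at 8 h and 24 h, reported in arbitrary units; mean ± SEM of three independent experiments.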

[9] = Inhibition of amyloid beta (1-40) fibrillation assessed as isolated fibrillar aggregates formation at 10 uM after 7 days by TEM analysis; method in brief: as §3
Acetylcholinesterase = Acetylcholinesterase (Electrophorus electricus, UniProt O42275); assay: Inhibition of electric eel AChE using acetylthiocholine iodide as substrate after 20 mins by Ellman's method; method in brief: as §1
Sequence of Acetylcholinesterase (O42275 whole entry): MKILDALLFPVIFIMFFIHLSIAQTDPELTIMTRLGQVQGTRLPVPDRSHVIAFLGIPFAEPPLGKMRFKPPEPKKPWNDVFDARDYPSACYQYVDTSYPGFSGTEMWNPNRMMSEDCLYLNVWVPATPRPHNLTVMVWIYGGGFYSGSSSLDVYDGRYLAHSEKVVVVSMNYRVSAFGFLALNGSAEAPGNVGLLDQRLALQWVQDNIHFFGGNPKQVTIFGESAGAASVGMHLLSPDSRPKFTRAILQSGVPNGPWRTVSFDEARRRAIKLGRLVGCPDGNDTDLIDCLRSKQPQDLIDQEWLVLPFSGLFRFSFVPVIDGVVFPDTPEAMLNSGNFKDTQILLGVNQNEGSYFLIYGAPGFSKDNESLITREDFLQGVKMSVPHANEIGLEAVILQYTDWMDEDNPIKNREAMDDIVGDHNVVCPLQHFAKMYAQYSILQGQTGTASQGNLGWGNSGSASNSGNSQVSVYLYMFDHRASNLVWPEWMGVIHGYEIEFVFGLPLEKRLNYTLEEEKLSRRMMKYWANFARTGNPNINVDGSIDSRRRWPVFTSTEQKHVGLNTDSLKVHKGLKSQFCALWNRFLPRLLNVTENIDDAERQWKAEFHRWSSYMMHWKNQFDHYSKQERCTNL

Sequence of Acetylcholinesterase (Electrophorus electricus) (O42275 24-633 limits assumed): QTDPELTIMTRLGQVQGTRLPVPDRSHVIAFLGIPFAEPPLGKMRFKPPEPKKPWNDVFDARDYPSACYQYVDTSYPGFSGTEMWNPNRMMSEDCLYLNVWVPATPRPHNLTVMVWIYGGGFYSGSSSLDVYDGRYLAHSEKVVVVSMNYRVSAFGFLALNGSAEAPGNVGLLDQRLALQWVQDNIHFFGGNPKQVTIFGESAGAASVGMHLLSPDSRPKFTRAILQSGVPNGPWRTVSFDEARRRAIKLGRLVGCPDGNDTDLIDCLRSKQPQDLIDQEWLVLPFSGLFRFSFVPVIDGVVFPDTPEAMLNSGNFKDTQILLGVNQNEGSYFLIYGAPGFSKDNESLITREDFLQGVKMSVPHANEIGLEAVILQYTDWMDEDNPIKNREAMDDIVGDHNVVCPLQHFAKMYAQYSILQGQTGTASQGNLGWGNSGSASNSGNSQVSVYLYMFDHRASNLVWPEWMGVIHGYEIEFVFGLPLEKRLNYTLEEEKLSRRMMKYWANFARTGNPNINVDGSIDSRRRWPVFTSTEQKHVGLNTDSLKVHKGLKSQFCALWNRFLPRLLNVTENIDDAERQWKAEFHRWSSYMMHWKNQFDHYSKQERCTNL
Sequence of Cholinesterase (P81908 whole entry): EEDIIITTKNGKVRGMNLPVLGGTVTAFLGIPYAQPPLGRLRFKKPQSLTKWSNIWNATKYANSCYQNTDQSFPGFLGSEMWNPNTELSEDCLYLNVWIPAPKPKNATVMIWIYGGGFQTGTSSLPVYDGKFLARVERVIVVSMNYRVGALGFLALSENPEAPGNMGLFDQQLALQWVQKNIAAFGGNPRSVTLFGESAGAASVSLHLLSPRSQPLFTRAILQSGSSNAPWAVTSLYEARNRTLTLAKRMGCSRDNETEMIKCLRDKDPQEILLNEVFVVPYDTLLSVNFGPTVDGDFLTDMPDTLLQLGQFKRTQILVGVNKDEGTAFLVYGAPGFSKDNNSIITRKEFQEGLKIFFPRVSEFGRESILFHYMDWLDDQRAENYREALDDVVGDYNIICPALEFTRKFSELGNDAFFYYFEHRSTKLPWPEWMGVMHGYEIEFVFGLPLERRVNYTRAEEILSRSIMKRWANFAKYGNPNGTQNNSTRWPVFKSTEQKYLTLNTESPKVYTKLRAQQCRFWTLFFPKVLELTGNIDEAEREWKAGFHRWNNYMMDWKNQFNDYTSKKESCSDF
Sequence of Cholinesterase (Equus caballus) (P81908 whole entry): as above

Row | Compound | inhibition [1] [%] | IC50 [2] [nM] | inhibition [3] [%] | inhibition [4] [%] | other results
1 | CN(C)CCCN(C)c1cc2nc(-c3ccccc3)nn3c4ccccc4c(c1=O)c23 | 49 | 7600 | – | – | IC50 (Cholinesterase): 4000 nM
2 | O=c1cc2n(-c3ccccc3)nc(-c3ccccc3)nc-2cc1N1CCOCC1 | 42 | – | 48 | 0 | –
3 | CC1CCN(c2cc3nc(-c4ccccc4)nn(-c4ccccc4)c-3cc2=O)CC1 | 48 | – | 68 | 11 | –
4 | CN1CCN(c2cc3nc(-c4ccccc4)nn(-c4ccccc4)c-3cc2=O)CC1 | 55 | – | 55 | 12 | –
5 | O=c1ccc2nc(-c3ccccc3)nn3c4ccccc4c1c23 | 46 | 6100 | – | 59 | solubility [5]: 50 µM (≈ 14.9 µg/mL); inhibition [6]: Active; inhibition [7]: inactive; inhibition [8]: Active
6 | O=c1cc2n(-c3ccccc3)nc(-c3ccccc3)nc-2cc1N1CCc2ccccc2C1 | 47 | – | 68 | 14 | –
7 | CC1CCCN(c2cc3nc(-c4ccccc4)nn(-c4ccccc4)c-3cc2=O)C1 (stereo not given) | 55 | 730 | – | 25 | –
8 | CN(CCCCCN(C)c1cc2nc(-c3ccccc3)nn(-c3ccccc3)c-2cc1=O)Cc1ccccc1 | – | 1400 | – | – | solubility [5]: 10 µM (≈ 5.18 µg/mL); IC50 (Cholinesterase): 1900 nM; inhibition ([7]; concentration not given here): 40%; inhibition [8]: Active; inhibition [9]: Active; IC50 (Acetylcholinesterase): 1500 nM
9 | O=c1cc2n(-c3ccccc3)nc(-c3ccccc3)nc-2cc1N1CCCC1 | 54 | – | 68 | 15 | –
10 | CC1CCCCN1c1cc2nc(-c3ccccc3)nn(-c3ccccc3)c-2cc1=O (stereo not given) | 0 | 370 | – | 22 | inhibition [8]: Active
11 | O=c1cc2n(-c3ccccc3)nc(-c3ccccc3)nc-2cc1N1CCCc2ccccc21 | 41 | 6700 | – | 10 | –
12 | CN(Cc1ccccc1)c1cc2nc(-c3ccccc3)nn3c4ccccc4c(c1=O)c23 | 53 | 4100 | – | 26 | –
13 | O=c1cc2n(-c3ccccc3)nc(-c3ccccc3)nc-2cc1N1CCN(Cc2ccccc2)CC1 | 56 | – | 61 | 18 | –
14 | O=c1cc2n(-c3ccccc3)nc(-c3ccccc3)nc-2cc1N1CCCCCC1 | 46 | 2800 | – | 47 | –
15 | CN(CCCCCCCCNc1cc2nc(-c3ccccc3)nn3c4ccccc4c(c1=O)c23)Cc1ccccc1 | 46 | – | 60 | 25 | –
16 | O=c1cc2n(-c3ccccc3)nc(-c3ccccc3)nc-2cc1N1CCSCC1 | 42 | – | 62 | 0 | –
17 | CC1CC(C)CN(c2cc3nc(-c4ccccc4)nn(-c4ccccc4)c-3cc2=O)C1 (stereo not given) | 46 | 1200 | – | 18 | –
18 | CN(CCCCCCCCN(C)c1cc2nc(-c3ccccc3)nn(-c3ccccc3)c-2cc1=O)Cc1ccccc1 | 50 | 65000 | – | – | IC50 (Cholinesterase): 310 nM
19 | CCN(CC)c1cc2nc(-c3ccccc3)nn3c4ccccc4c(c1=O)c23 | 46 | 1400 | – | 54 | –
20 | COc1cc2nc(-c3ccccc3)nn3c4ccccc4c(c1=O)c23 | 52 | – | 33 | 11 | –

Row | Compound | inhibition [1] [%] | IC50 [2] [nM] | inhibition [3] [%] | inhibition [4] [%] | other results
21 | O=c1c(N2CCCC2)cc2nc(-c3ccccc3)nn3c4ccccc4c1c23 | 44 | 2000 | – | 52 | –
22 | O=c1cc2n(-c3ccccc3)nc(-c3ccccc3)nc-2cc1Sc1ccccc1 | 49 | – | 42 | 6 | –
23 | O=c1c(N2CCC(c3ccccc3)CC2)cc2nc(-c3ccccc3)nn3c4ccccc4c1c23 | 48 | 3900 | – | 11 | –
24 | CCN(Cc1ccccc1)c1cc2nc(-c3ccccc3)nn(-c3ccccc3)c-2cc1=O | 53 | 2100 | – | 13 | –
25 | O=c1cc2n(-c3ccccc3)nc(-c3ccccc3)nc-2cc1N1CCN(c2ccccc2)CC1 | – | – | 53 | 15 | IC50 (Acetylcholinesterase): 2200 nM
26 | CN(c1cc2nc(-c3ccccc3)nn(-c3ccccc3)c-2cc1=O)C1CCCCC1 | 55 | 4000 | – | 37 | –
27 | COc1cc2nc(-c3ccccc3)nn(-c3ccccc3)c-2cc1=O | 47 | – | 60 | 15 | –
28 | CN(CCCCCCCCNc1cc2nc(-c3ccccc3)nn(-c3ccccc3)c-2cc1=O)Cc1ccccc1 | 45 | 21000 | – | 28 | –
29 | CN(C)CCCN(C)c1cc2nc(-c3ccccc3)nn(-c3ccccc3)c-2cc1=O | 46 | – | 45 | 18 | –
30 | O=c1cc2n(-c3ccccc3)nc(-c3ccccc3)nc-2cc1N1CCCCC1 | 39 | 7100 | – | 7 | –
31 | CC1CCCN(c2cc3nc(-c4ccccc4)nn4c5ccccc5c(c2=O)c34)C1 (stereo not given) | 27 | 5500 | – | 53 | –
32 | O=c1cc2n(-c3ccccc3)nc(-c3ccccc3)nc-2cc1Nc1ccccc1 | 57 | – | 13 | 9 | –
33 | CN(CCCCCCCCN(C)c1cc2nc(-c3ccccc3)nn3c4ccccc4c(c1=O)c23)Cc1ccccc1 | 55 | 1400 | – | – | IC50 (Cholinesterase): 25 nM; inhibition [8]: Active
34 | O=c1cc2n(-c3ccccc3)nc(-c3ccccc3)nc-2cc1N1CCC(c2ccccc2)CC1 | 35 | 1500 | – | 10 | –
35 | CCN(CC)c1cc2nc(-c3ccccc3)nn(-c3ccccc3)c-2cc1=O | 55 | 17000 | – | 19 | –
36 | O=c1c(O)c(-c2ccc(O)c(O)c2)oc2cc(O)cc(O)c12 | – | – | – | – | inhibition [8]: Active
37 | CN(Cc1ccccc1)c1cc2nc(-c3ccccc3)nn(-c3ccccc3)c-2cc1=O | 56 | 1000 | – | 22 | –
38 | O=c1ccc2nc(-c3ccccc3)nn(-c3ccccc3)c-2c1 | 47 | – | 39 | 27 | –
39 | CN(c1ccccc1)c1cc2nc(-c3ccccc3)nn(-c3ccccc3)c-2cc1=O | 57 | – | 51 | 11 | –
